Reference: ChEMBL document CHEMBL3124784, “Synthesis, in vitro antiplasmodial activity and cytotoxicity of a series of artemisinin-triazine hybrids and hybrid-dimers” (Eur J Med Chem, 2014)

What was measured:
Plasmodium falciparum [1] = test: Potency index, ratio of pyrimethamine IC50 to compound IC50 for asexual erythrocytic stage of chloroquine-sensitive Plasmodium falciparum NF54; assay type: functional
Plasmodium falciparum [2] = test: Antiplasmodial activity against asexual erythrocytic stage of chloroquine-sensitive Plasmodium falciparum NF54 assessed as parasite growth inhibition after 48 hrs by lactate dehydrogenase assay; assay type: functional, organism-based; conditions: NF54, 48 h
How it was run: (§1)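 pLDH assay (modified Makler method) on cultured parasites, 48 h exposure. Stocks 20 mg/mL in 100% DMSO, stored at −20 °C, diluted in complete medium on the day of analysis; suspensions tested if not fully dissolved. Two-fold serial dilutions over ten concentrations; references started at 1000 ng/mL. Full dose-response for IC50; triplicate on one occasion.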

[3] = Selectivity index, ratio of IC50 for CHO cells to IC50 for asexual erythrocytic stage of chloroquine-sensitive Plasmodium falciparum NF54; assay type: toxicity, cell-based; conditions: hamster; read-out: Ratio IC50
CHO = test: Cytotoxicity against CHO cells after 48 hrs by MTT assay; assay type: cell-based; conditions: Cricetulus griseus
[4] = Resistance index, ratio of IC50 for asexual erythrocytic stage of chloroquine-resistant Plasmodium falciparum Dd2 to IC50 for asexual erythrocytic stage of chloroquine-sensitive Plasmodium falciparum NF54; assay type: functional
Plasmodium falciparum [5] = test: Antiplasmodial activity against asexual erythrocytic stage of chloroquine-resistant Plasmodium falciparum Dd2 assessed as parasite growth inhibition after 48 hrs by lactate dehydrogenase assay; assay type: functional, organism-based; conditions: Dd2, 48 h; how it was run: as §1
Plasmodium falciparum [6] = test: Potency index, ratio of chloroquine IC50 to compound IC50 for asexual erythrocytic stage of chloroquine-sensitive Plasmodium falciparum NF54; assay type: functional

Structure (SMILES)	Ratio IC50 (Plasmodium falciparum [1])	IC50 (Plasmodium falciparum [2]) [nM]	selectivity ratio [3]	IC50 (CHO)	Ratio IC50 [4]	IC50 (Plasmodium falciparum [5]) [nM]	Ratio IC50 (Plasmodium falciparum [6])
COc1ccc(Nc2nc(NCCNCCO[C@H]3O[C@@H]4O[C@@]5(C)CC[C@H]6[C@H](C)CC[C@@H]([C@H]3C)[C@@]46OO5)nc(Nc3ccccc3)n2)cc1.O=C(O)C(=O)O	<=6000	19.8	> 5050	> 100 µg/mL	1.5	28.8	
CC[C@H]1CN2CCc3cc(OC)c(OC)cc3[C@@H]2C[C@@H]1C[C@H]1NCCc2cc(OC)c(OC)cc21 [EMETINE]				100 nM			
COc1ccc(Nc2nc(NCCNCCO[C@H]3O[C@@H]4O[C@@]5(C)CC[C@H]6[C@H](C)CC[C@@H]([C@H]3C)[C@@]46OO5)nc(N3CCOCC3)n2)cc1.O=C(O)C(=O)O	<=6000	38.5	81	3100 nM	1.5	57.4	
COc1ccc(Nc2nc(NCCN(CCO[C@H]3O[C@@H]4O[C@@]5(C)CC[C@H]6[C@H](C)CC[C@@H]([C@H]3C)[C@@]46OO5)CCO[C@H]3O[C@@H]4O[C@@]5(C)CC[C@H]6[C@H](C)CC[C@@H]([C@H]3C)[C@@]46OO5)nc(N3CCOCC3)n2)cc1.O=C(O)C(=O)O	<=6000	25.8	35	900 nM	1.4	35.9	
COc1ccc(Nc2nc(NCCN(CCO[C@H]3O[C@@H]4O[C@@]5(C)CC[C@H]6[C@H](C)CC[C@@H]([C@H]3C)[C@@]46OO5)CCO[C@H]3O[C@@H]4O[C@@]5(C)CC[C@H]6[C@H](C)CC[C@@H]([C@H]3C)[C@@]46OO5)nc(N3CCCCC3)n2)cc1.O=C(O)C(=O)O	<=6000	11.6	1470	17000 nM	1.2	13.6	
C[C@H]1[C@H](OC(=O)CCC(=O)O)O[C@@H]2O[C@@]3(C)CC[C@H]4[C@H](C)CC[C@@H]1[C@@]24OO3 [ARTESUNATE]		< 5.2				8.1	
C[C@H]1[C@@H](OCCNCCNc2nc(N3CCCCC3)nc(N3CCCCC3)n2)O[C@@H]2O[C@@]3(C)CC[C@H]4[C@H](C)CC[C@@H]1[C@@]24OO3.O=C(O)C(=O)O	<=6000	20.6	150	3100 nM	2.3	47.5	
COc1ccc(Nc2nc(NCCN(CCO[C@H]3O[C@@H]4O[C@@]5(C)CC[C@H]6[C@H](C)CC[C@@H]([C@H]3C)[C@@]46OO5)CCO[C@H]3O[C@@H]4O[C@@]5(C)CC[C@H]6[C@H](C)CC[C@@H]([C@H]3C)[C@@]46OO5)nc(NCCN(C(C)C)C(C)C)n2)cc1.O=C(O)C(=O)O	<=6000	31.8	> 3080	> 100 µg/mL	1	33.1	
C[C@H]1[C@@H](OCCNCCNc2nc(Nc3ccccc3)nc(Nc3ccccc3)n2)O[C@@H]2O[C@@]3(C)CC[C@H]4[C@H](C)CC[C@@H]1[C@@]24OO3.O=C(O)C(=O)O	<=6000	27.2	588	16000 nM	2.2	59.1	
C[C@H]1[C@@H](OCCN(CCNc2nc(Nc3ccccc3)nc(Nc3ccccc3)n2)CCO[C@H]2O[C@@H]3O[C@@]4(C)CC[C@H]5[C@H](C)CC[C@@H]([C@H]2C)[C@@]35OO4)O[C@@H]2O[C@@]3(C)CC[C@H]4[C@H](C)CC[C@@H]1[C@@]24OO3.O=C(O)C(=O)O	<=6000	12.9	54	700 nM	0.8	10.3	
CCc1nc(N)nc(N)c1-c1ccc(Cl)cc1 [PYRIMETHAMINE]		33000		271000 nM		60700	
COc1ccc(Nc2nc(NCCNCCO[C@H]3O[C@@H]4O[C@@]5(C)CC[C@H]6[C@H](C)CC[C@@H]([C@H]3C)[C@@]46OO5)nc(NCCN(C(C)C)C(C)C)n2)cc1.O=C(O)C(=O)O	<=6000	39.1	23	900 nM	1.9	74.7	
C[C@H]1[C@@H](OCCNCCNc2nc(N3CCOCC3)nc(N3CCOCC3)n2)O[C@@H]2O[C@@]3(C)CC[C@H]4[C@H](C)CC[C@@H]1[C@@]24OO3.O=C(O)C(=O)O	<=6000	19.3	160	3100 nM	4.4	85	
COc1ccc(Nc2nc(NCCN(CCO[C@H]3O[C@@H]4O[C@@]5(C)CC[C@H]6[C@H](C)CC[C@@H]([C@H]3C)[C@@]46OO5)CCO[C@H]3O[C@@H]4O[C@@]5(C)CC[C@H]6[C@H](C)CC[C@@H]([C@H]3C)[C@@]46OO5)nc(Nc3ccc(OC)cc3)n2)cc1.O=C(O)C(=O)O	<=6000	5.5	> 18200	> 100 µg/mL	1.9	10.6	2
COc1ccc(Nc2nc(NCCNCCO[C@H]3O[C@@H]4O[C@@]5(C)CC[C@H]6[C@H](C)CC[C@@H]([C@H]3C)[C@@]46OO5)nc(N3CCCCC3)n2)cc1.O=C(O)C(=O)O	<=6000	28	105	3000 nM	1.7	46.3	
C[C@H]1[C@@H](OCCN(CCNc2nc(Nc3ccccc3)nc(N3CCOCC3)n2)CCO[C@H]2O[C@@H]3O[C@@]4(C)CC[C@H]5[C@H](C)CC[C@@H]([C@H]2C)[C@@]35OO4)O[C@@H]2O[C@@]3(C)CC[C@H]4[C@H](C)CC[C@@H]1[C@@]24OO3.O=C(O)C(=O)O	<=6000	7.9	> 13500	> 100 µg/mL	1.3	10.2	
C[C@H]1[C@@H](O)O[C@@H]2O[C@@]3(C)CC[C@H]4[C@H](C)CC[C@@H]1[C@@]24OO3 [ARTENIMOL]		0.9	162000	148000 nM	9.7	8.8	
